Screens from PubChem BioAssay.
CSC inhib: blocks cancer stem cells | cancer stem cell-like cells viability, luminescence | 1.1% of 300,000 active | inhibition, % at 7.5 µM; in the data active = inhibition above about 75%; tested in HMLE shEcad cells
T cruzi repl: T. cruzi replication inhibition; inhibition, % (concentration not given with the values); AID 1885; T. cruzi beta-gal in NIH3T3, luminescence, 90 h; 1.4% of 300,000 active;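 active = mean inhibition across valid replicates above about 55%, limit read from the data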;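 also: signal also drops with host cell toxicity which is not excluded here; higher percent means less beta-gal luminescence so fewer parasites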
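System: NIH/3T3 fibroblasts plus reporter T. cruzi. Medium: DMEM plus 2% FBS. Probe or stimulus: 5000 reporter trypomastigotes per well. Compound: single 50 nL compound addition per well in DMSO. Incubation: co-culture of at least 90 h after 3 h attachment. Detection: GalScreen β-gal luminescence, detergent lysis, 60 min. Evaluation: parasite load inhibition, %.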
Beta cell apopt: beta cell apoptosis inhibition. AID 435005. protection from apoptosis, % (concentration not given with the values). INS-1E cytokine-induced death, ATP luminescence, 48 h; percent of positive-control rescue, neutral wells zero. 0.8% of 300,000 active;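 active = Every replicate reaches about 75%, or at least half do and their mean reaches it too, limit read from the data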;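 also: higher means more ATP so stronger rescue from cytokine killing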
CHOP inhibitor: blocks CHOP induction under ER stress | CHO-K1 CHOP-promoter luciferase, tunicamycin-induced, 15-18 h | inhibition, % at 10 µM | 3.8% of 220,000 active | AID 2732;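 active = compounds that reduced the stress-induced luciferase reporter signal by more than about 70% of percent inhibition, limit read from the data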
PREPL inh: human PREPL enzyme inhibition. Q4J6C6. recombinant PREPL, fluorescence polarization activity-based probe. inhibition, % at 5.96 µM. 0.68% of 320,000 active; in the data active = inhibition above about 43%
NR3A LBD binder: modulators (binders) of human NR3A ligand-binding domain; NR3A LBD differential scanning fluorimetry, Tm shift; 0% = protein alone, 100% = glycine-bound protein; Tm shift relative to glycine control, % at 25 µM; 2.5% of 340,000 active; AID 1259313;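 active = melting temperature shift of at least 10% of the positive control shift, at one fixed dose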
Numbers stand for hits; - = inactive; . = no result given. This is a sample that favours compounds with a hit; in the whole collection about 6.7% have one here.

SMILES	CSC inhib	T cruzi repl	Beta cell apopt	CHOP inhibitor	PREPL inh	NR3A LBD binder
COc1cccc(/C=N/Nc2cc(-n3nc(C)cc3-c3ccccc3)ncn2)c1O	.	-	.	92	-	-
O=C(CSc1nnc(CNc2ccccc2)o1)N1CCCc2ccccc21	-	-	-	-	-	-
COc1cc(/C=C2/NC(=O)NC2=O)cc(Br)c1OCc1ccccc1	-	-	-	94	-	-
Cc1ccc(N(CCC#N)C(=O)COC(=O)c2ccccn2)cc1	-	-	.	.	-	-
NC(=O)CSc1ncc(-c2ccc([N+](=O)[O-])cc2)[nH]1	-	-	-	-	-	-
O=[N+]([O-])c1ccc(-c2cnc(SC(c3ccccc3)c3ccccc3)[nH]2)cc1	-	-	-	73	-	26
COC(=O)C1=C(C)N(Cc2ccccc2)C(=NCc2cccc(C(F)(F)F)c2)N[C@H]1c1cccc(F)c1	111	-	111	.	-	-
Cc1ccc(S(=O)(=O)N2CCCCC2)cc1NC(=O)c1cc2ccccc2o1	-	.	-	.	-	-
CCc1ccc(-c2cn3nc(C)c(C)nc3n2)cc1	-	-	-	92	-	-
C[C@H]1O[C@@H](O[C@H]2[C@@H](O)C[C@H](O[C@H]3[C@@H](O)C[C@H](O[C@H]4CC[C@@]5(C)[C@H](CC[C@@H]6[C@@H]5C[C@@H](O)[C@]5(C)[C@@H](C7=CC(=O)OC7)CC[C@]65O)C4)O[C@@H]3C)O[C@@H]2C)C[C@H](O)[C@@H]1O	100	-	-	-	-	-
COC(=O)C1=C2c3[nH]c4ccccc4c3CCN2C(=O)CC1	-	-	-	.	-	-
